What was measured:
[1] = melting temperature; fluorescence melt of hairpins on a sequencing array, two-state fit, raised by 9.35 °C to match UV melts; conditions: sodium 0.088 M
Outline: (§1)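 Cy3 fluorescence of library hairpins on a sequenced MiSeq flow cell, with annealed Cy3 and quencher oligos, was imaged in 50 mM Na-HEPES pH 8.0, 25 mM NaCl in 2.5 °C steps up to 60 °C. Signals were normalised to pre-quench Cy3 and to control variants. Melting temperature and folding enthalpy came from bootstrapped two-state fits, inverse-variance combined over four replicates. Fitted temperatures were raised by 9.35 °C to match UV melts.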

[2] = folding enthalpy; higher = less favourable; fluorescence melt of hairpins on a sequencing array, two-state fit; conditions: sodium 0.088 M
Outline: as §1

GTGTGCCGAAAGGCTCAC (((.(((....))).)))
Tm [1]: 61.2 °C
folding enthalpy [2]: -31.5 kcal/mol

GTGTGCGAAAGCAAGCAC ((((((....)))..)))
Tm [1]: 43.5 °C
folding enthalpy [2]: -18.9 kcal/mol

GTGTGCGAAAGCACCCAC ((((((....)))..)))
Tm [1]: 39.3 °C
folding enthalpy [2]: -8.11 kcal/mol

GTGTGCGGAAACGTGCAC (((..((....))..)))
Tm [1]: 52.9 °C
folding enthalpy [2]: -38.2 kcal/mol

GTGTGGCGAAAGCCTCAC (((.(((....))).)))
Tm [1]: 58.9 °C
folding enthalpy [2]: -29.7 kcal/mol

GTGTGTGGAAACACATAC ((.((((....)))).))
Tm [1]: 50 °C
folding enthalpy [2]: -20.3 kcal/mol

GTGTGTGGAAACACGCAC (((.(((....))).)))
Tm [1]: 58.7 °C
folding enthalpy [2]: -40 kcal/mol

GTGTGTGGAAACGCACAC (((((.(....).)))))
Tm [1]: 56.5 °C
folding enthalpy [2]: -36.2 kcal/mol

GTGTTACGAAAGTAGCAC (((.(((....))).)))
Tm [1]: 53.9 °C
folding enthalpy [2]: -35.7 kcal/mol

GTGTTAGGAAACTGACAC ((((.((....)).))))
Tm [1]: 46.1 °C
folding enthalpy [2]: -33.8 kcal/mol

GTGTTCCGAAAGGACAC (((.(((....))))))
Tm [1]: 53.8 °C
folding enthalpy [2]: -32.8 kcal/mol

GTGTTCGAAAGAAACCAC ((((((....)))..)))
Tm [1]: 27.4 °C
folding enthalpy [2]: -10.4 kcal/mol

GTGTTCGAAAGAAAGCAC ((((((....)))..)))
Tm [1]: 27.5 °C
folding enthalpy [2]: -12.8 kcal/mol

GTGTTCGAAAGAAGGCAC ((((((....)))..)))
Tm [1]: 28.6 °C
folding enthalpy [2]: -22 kcal/mol

GTGTTCGCGAAAGCGCAC (((..(((....))))))
Tm [1]: 45.2 °C
folding enthalpy [2]: -18.1 kcal/mol

GTGTTCGGAAACGAGCAC (((.(((....))).)))
Tm [1]: 53.8 °C
folding enthalpy [2]: -40.4 kcal/mol

GTGTTCGGAAACGAGTAC ((..(((....)))..))
Tm [1]: 31.2 °C
folding enthalpy [2]: -18.9 kcal/mol

GTGTTGACGAAAGTCCAC (((..(((....))))))
Tm [1]: 41.6 °C
folding enthalpy [2]: -19.6 kcal/mol

GTGTTGGGAAACCAATGC (..((((....))))..)
Tm [1]: 38 °C
folding enthalpy [2]: -25.2 kcal/mol

GTGTTGTCGAAAGACCAC (((..(((....))))))
Tm [1]: 42.4 °C
folding enthalpy [2]: -21.6 kcal/mol

GTGTTTCGAAAGAAGCAC (((.(((....))).)))
Tm [1]: 51 °C
folding enthalpy [2]: -38.1 kcal/mol

GTGTTTGGAAACGAACAC (((((.(....).)))))
Tm [1]: 49.5 °C
folding enthalpy [2]: -35.8 kcal/mol

GTTAAACGAAAGTTAAAC (((.(((....))).)))
Tm [1]: 34.2 °C
folding enthalpy [2]: -17.7 kcal/mol

GTTAAAGGAAACTTTAAC (((((((....)))))))
Tm [1]: 46.6 °C
folding enthalpy [2]: -34.6 kcal/mol

GTTAAGACGAAAGTCAAC (((..(((....))))))
Tm [1]: 30.1 °C
folding enthalpy [2]: -11.8 kcal/mol

GTTAATCGAAAGATAAAC (((.(((....))).)))
Tm [1]: 31.6 °C
folding enthalpy [2]: -20.7 kcal/mol

GTTAATGGAAACATTAGC (.(((((....))))).)
Tm [1]: 34.8 °C
folding enthalpy [2]: -20.7 kcal/mol

GTTACCCGAAAGGGCAAC (((.(((....))).)))
Tm [1]: 47.3 °C
folding enthalpy [2]: -24.4 kcal/mol

GTTACCCGAAAGGGGAAC (((.(((....))).)))
Tm [1]: 61.5 °C
folding enthalpy [2]: -32.2 kcal/mol

GTTACCGAAAGGTATAAC ((((((....)))..)))
Tm [1]: 31.1 °C
folding enthalpy [2]: -11.7 kcal/mol

GTTACCGAAAGGTGCAAC ((((((....)))..)))
Tm [1]: 27.3 °C
folding enthalpy [2]: -8.88 kcal/mol

GTTACCGGAAACGATAAC ((((.((....)).))))
Tm [1]: 36.1 °C
folding enthalpy [2]: -26.6 kcal/mol

GTTACCGGAAACGGCAAC (((.(((....))).)))
Tm [1]: 44 °C
folding enthalpy [2]: -24.6 kcal/mol

GTTACCGGAAACGGTAGC (.(((((....))))).)
Tm [1]: 50.4 °C
folding enthalpy [2]: -18.9 kcal/mol

GTTACGCGAAAGCGCAAC (((.(((....))).)))
Tm [1]: 49.3 °C
folding enthalpy [2]: -19.4 kcal/mol

GTTACGGGAAACCATAAC ((((.((....)).))))
Tm [1]: 30 °C
folding enthalpy [2]: -15.6 kcal/mol

GTTACTCGAAAGAGCAAC (((.(((....))).)))
Tm [1]: 43.3 °C
folding enthalpy [2]: -27.5 kcal/mol

GTTACTGGAAACAGCAAC (((.(((....))).)))
Tm [1]: 36 °C
folding enthalpy [2]: -28 kcal/mol

GTTAGACGAAAGTCAAAC (((.(((....))).)))
Tm [1]: 43.6 °C
folding enthalpy [2]: -18.6 kcal/mol

GTTAGACGAAAGTCAAC (((.(((....))))))
Tm [1]: 43 °C
folding enthalpy [2]: -13.4 kcal/mol

GTTAGAGGAAACCCTAAC (((((.(....).)))))
Tm [1]: 31.9 °C
folding enthalpy [2]: -17.9 kcal/mol

GTTAGCCGAAAGGCAAAC (((.(((....))).)))
Tm [1]: 48.6 °C
folding enthalpy [2]: -18.1 kcal/mol

GTTAGCGAAAGCTCGAAC ((((((....)))..)))
Tm [1]: 22.9 °C
folding enthalpy [2]: -7.85 kcal/mol

GTTAGCGCGAAAGCGAAC (((..(((....))))))
Tm [1]: 27.7 °C
folding enthalpy [2]: -6.83 kcal/mol

GTTAGCGGAAACGCTAGC (.(((((....))))).)
Tm [1]: 49.3 °C
folding enthalpy [2]: -16.1 kcal/mol

GTTAGCGGAAACGTTGAC ((.(.((....)).).))
Tm [1]: 30 °C
folding enthalpy [2]: -14.7 kcal/mol

GTTAGGCGAAAGCCGAAC (((.(((....))).)))
Tm [1]: 55.9 °C
folding enthalpy [2]: -19.6 kcal/mol

GTTAGGGGAAACCCCAAC (((.(((....))).)))
Tm [1]: 37.4 °C
folding enthalpy [2]: -19 kcal/mol

GTTAGGGGAAACCCTAGC (.(((((....))))).)
Tm [1]: 40.7 °C
folding enthalpy [2]: -21.5 kcal/mol

GTTAGTCGAAAGACCAAC (((.(((....))).)))
Tm [1]: 37 °C
folding enthalpy [2]: -19.1 kcal/mol

GTTAGTGGAAACACCAAC (((.(((....))).)))
Tm [1]: 29.3 °C
folding enthalpy [2]: -13.3 kcal/mol

GTTATAGAAATATAAC ((((((....))))))
Tm [1]: 33.6 °C
folding enthalpy [2]: -17.1 kcal/mol

GTTATAGGAAACTATGAC ((.((((....)))).))
Tm [1]: 33 °C
folding enthalpy [2]: -23 kcal/mol

GTTATCCGAAAGGAAAAC (((.(((....))).)))
Tm [1]: 40.8 °C
folding enthalpy [2]: -25.2 kcal/mol

GTTATCGAAAGATAAC ((((((....))))))
Tm [1]: 53.1 °C
folding enthalpy [2]: -42.8 kcal/mol

GTTATCGAAAGATACAAC ((((((....)))..)))
Tm [1]: 23.5 °C
folding enthalpy [2]: -9.31 kcal/mol

GTTATCGGAAACGATAAC (((((((....)))))))
Tm [1]: 57 °C
folding enthalpy [2]: -46.2 kcal/mol

GTTATCGGAAACGGTAAC ((((.((....)).))))
Tm [1]: 44.9 °C
folding enthalpy [2]: -26.8 kcal/mol

GTTATGCGAAAGCAAAC (((.(((....))))))
Tm [1]: 36.5 °C
folding enthalpy [2]: -14.3 kcal/mol

GTTATGGAAACATAAC ((((((....))))))
Tm [1]: 47.5 °C
folding enthalpy [2]: -30.3 kcal/mol

GTTATGGCGAAAGCCAAC (((..(((....))))))
Tm [1]: 29.5 °C
folding enthalpy [2]: -8.21 kcal/mol

GTTATTGGAAACAATAGC (.(((((....))))).)
Tm [1]: 33.4 °C
folding enthalpy [2]: -18.9 kcal/mol

GTTATTGGAAACAATGAC ((.((((....)))).))
Tm [1]: 36.9 °C
folding enthalpy [2]: -32.5 kcal/mol

GTTATTGGAAACAGTAAC ((((.((....)).))))
Tm [1]: 33.4 °C
folding enthalpy [2]: -27.5 kcal/mol

GTTATTGGAAACGATAAC (((((.(....).)))))
Tm [1]: 38.7 °C
folding enthalpy [2]: -21.5 kcal/mol

GTTCAAGGAAACCTGAAC (((((.(....).)))))
Tm [1]: 35.6 °C
folding enthalpy [2]: -30.1 kcal/mol

GTTCAAGGAAACTTGAGC (.(((((....))))).)
Tm [1]: 40.1 °C
folding enthalpy [2]: -22.5 kcal/mol

GTTCACCCGAAAGGGAAC (((..(((....))))))
Tm [1]: 37.2 °C
folding enthalpy [2]: -14.3 kcal/mol

GTTCACCGAAAGGTTAAC (((.(((....))).)))
Tm [1]: 42.3 °C
folding enthalpy [2]: -26.4 kcal/mol

GTTCACGAAAGTGACAAC ((((((....)))..)))
Tm [1]: 35.3 °C
folding enthalpy [2]: -10.1 kcal/mol

GTTCACGAAAGTGAGAAC ((((((....)))..)))
Tm [1]: 37.5 °C
folding enthalpy [2]: -11.2 kcal/mol

GTTCACGAAAGTGTAAAC ((((((....)))..)))
Tm [1]: 28.2 °C
folding enthalpy [2]: -12.3 kcal/mol

GTTCACGAAAGTGTTAAC ((((((....)))..)))
Tm [1]: 28 °C
folding enthalpy [2]: -12.2 kcal/mol

GTTCAGAAATGAAC (((((....)))))
Tm [1]: 41.8 °C
folding enthalpy [2]: -21.2 kcal/mol

GTTCAGCGAAAGCTAAAC (((.(((....))).)))
Tm [1]: 37.8 °C
folding enthalpy [2]: -21.6 kcal/mol

GTTCAGCGAAAGCTCAAC (((.(((....))).)))
Tm [1]: 33.2 °C
folding enthalpy [2]: -15.4 kcal/mol

GTTCAGGGAAACCTGGAC ((.((((....)))).))
Tm [1]: 48.9 °C
folding enthalpy [2]: -29.6 kcal/mol

GTTCATCGAAAGATAAC (((.(((....))))))
Tm [1]: 32.3 °C
folding enthalpy [2]: -12.4 kcal/mol

GTTCCCACGAAAGTGAAC (((..(((....))))))
Tm [1]: 25.7 °C
folding enthalpy [2]: -10 kcal/mol

GTTCCCCGAAAGGGCAAC (((.(((....))).)))
Tm [1]: 35.2 °C
folding enthalpy [2]: -14.5 kcal/mol

GTTCCCGAAAGGGCAAAC ((((((....)))..)))
Tm [1]: 28.9 °C
folding enthalpy [2]: -9.62 kcal/mol

GTTCCCGAAAGGGTAAAC ((((((....)))..)))
Tm [1]: 28.8 °C
folding enthalpy [2]: -11.5 kcal/mol

GTTCCCGAAAGGGTAAC ((((((....))).)))
Tm [1]: 40.9 °C
folding enthalpy [2]: -17.6 kcal/mol

GTTCCGCGAAAGCGAAC (((.(((....))))))
Tm [1]: 50.8 °C
folding enthalpy [2]: -14.7 kcal/mol

GTTCCTCGAAAGAGTAAC (((.(((....))).)))
Tm [1]: 34.1 °C
folding enthalpy [2]: -27.6 kcal/mol

GTTCCTGGAAACAGGAAC (((((((....)))))))
Tm [1]: 63.5 °C
folding enthalpy [2]: -40.9 kcal/mol

GTTCGACGAAAGTCCAAC (((.(((....))).)))
Tm [1]: 34.5 °C
folding enthalpy [2]: -19.8 kcal/mol

GTTCGCACGAAAGTGAAC (((..(((....))))))
Tm [1]: 39 °C
folding enthalpy [2]: -16.3 kcal/mol

GTTCGCCGAAAGGCAAAC (((.(((....))).)))
Tm [1]: 46.9 °C
folding enthalpy [2]: -18.1 kcal/mol

GTTCGCGAAAGCGAAAAC ((((((....)))..)))
Tm [1]: 47.4 °C
folding enthalpy [2]: -9.22 kcal/mol

GTTCGCGAAAGCGATAAC ((((((....)))..)))
Tm [1]: 32.7 °C
folding enthalpy [2]: -8.04 kcal/mol
